Measured values collected from several papers.
Target: Platelet-derived growth factor receptor beta (PDGFRB, Homo sapiens, UniProt P09619)

With `C#Cc1n[nH]c2c(-c3cn([C@@H](C)c4ccccn4)c(=O)[nH]c3=O)cc(F)cc12` the inhibition was 4% (enzyme activity, inhibitor; 0.1 µM).
The remaining activity of `O=c1[nH]c2ccccc2n1C1CCN(Cc2ccc(-c3[nH]c4cc5ncnc5cc4nc3-c3ccccc3)cc2)CC1` is reported as 102% (enzyme activity; 0.5 µM).
`N#CC1(c2ccccn2)CCN(Cc2cc(C(=O)O)c(=O)n3ccccc23)CC1` has a remaining binding of 100% (cell-free assay, competition with immobilised ligand; 1 µM).
`COCc1c(-c2cc3cc(C)cc(OC)c3s2)c2c(N)ncnn2c1CN1CCNC(=O)C1` gave an inhibition of 86% (cell-free assay, competition with immobilised ligand; 1 µM).
The remaining activity of `CC(C)(C)c1cc(C=C(C#N)C#N)cc(Br)c1O` is reported as 104% (enzyme activity, inhibitor; 0.5 µM).
With `Cn1cc(-c2cc(F)cc(N3CCn4c(cc5c4CCCC5)C3=O)c2CO)cc(Nc2ccc(N3CCN(C4COC4)CC3)cn2)c1=O` the inhibition was 2% (enzyme activity, inhibitor; 0.1 µM).
The remaining binding of `Nc1ncc(-c2nc(N3CCOCC3)nc(N3CCOCC3)n2)c(C(F)F)n1` is reported as 69% (binding, competition with immobilised ligand; 10 µM).
`C#Cc1n[nH]c2c(-c3cn([C@@H](C)c4ccccc4)c(=O)[nH]c3=O)cc(F)cc12` gave an inhibition of 3.1% (enzyme activity, inhibitor; 0.1 µM).
`COc1ncccc1-c1cnn2ccc(N3CCN(C(=O)OC(C)C)CC3)nc12` has a remaining binding of 83% (binding, competition with immobilised ligand; 1 µM).
The inhibition of `Cn1cc(-c2cccc(N3CCc4c(sc5c4CC(C)(C)C5)C3=O)c2CO)cc(Nc2ccncn2)c1=O` is reported as 3% (enzyme activity, inhibitor; 1 µM).
The remaining binding of `Cn1cncc1[C@](O)(COc1ccc(C#N)cc1-c1ccc(OC(F)(F)F)cc1)c1ccc(C#N)cc1` is reported as 100% (cell-free assay, competition with immobilised ligand; 1 µM).
